Experimental data taken from ChEMBL document CHEMBL1130040, “Synthesis and structure-activity relationships of a new model of arylpiperazines. 2. Three-dimensional quantitative structure-activity relationships of hydantoin-phenylpiperazine derivatives with affinity for 5-HT1A and alpha 1 receptors. A comparison of CoMFA models” (J Med Chem, 1997).

Assays:
[1] = molecular target: T1, 5-hydroxytryptamine receptor 1A (Rattus norvegicus, UniProt P19327); assay: Tested in vitro for binding affinity by measuring its ability to inhibit [3H]8-OH-DPAT binding at 5-hydroxytryptamine 1A receptor in rat cerebral cortex membranes.; format: cell membranes
T1 sequence (P19327 whole entry): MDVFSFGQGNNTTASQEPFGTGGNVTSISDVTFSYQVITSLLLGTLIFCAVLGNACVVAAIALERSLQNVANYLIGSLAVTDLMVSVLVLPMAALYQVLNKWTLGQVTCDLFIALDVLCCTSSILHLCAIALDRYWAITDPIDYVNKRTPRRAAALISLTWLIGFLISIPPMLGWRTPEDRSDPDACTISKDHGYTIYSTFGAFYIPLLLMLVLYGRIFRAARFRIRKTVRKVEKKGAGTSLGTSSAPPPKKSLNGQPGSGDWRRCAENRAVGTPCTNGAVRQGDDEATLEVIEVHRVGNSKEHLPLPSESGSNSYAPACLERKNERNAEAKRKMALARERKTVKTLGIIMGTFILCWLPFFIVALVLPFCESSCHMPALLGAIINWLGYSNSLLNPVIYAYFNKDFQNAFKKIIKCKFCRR
Summary of the method: (§1)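 Rat cortex homogenized in ice-cold 50 mM Tris-HCl (pH 7.7), spun at 28000g, washed twice, preincubated 37 °C 10 min, resuspended in Tris/5 mM MgSO4/0.5 mM EDTA (pH 7.4). About 1 mg protein incubated 15 min at 37 °C with 0.6 nM [3H]-8-OH-DPAT and competitor, in buffer with 10 nM clonidine and 30 nM prazosin. Nonspecific binding: 10 μM 5-HT. Prescreen at 10^-6 M; curves run if displacement ≥55%.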

[2] = molecular target: T2, Adrenergic receptor alpha-1 (Rattus norvegicus, UniProt P15823+P23944+P43140); assay: Tested in vitro for binding affinity by measuring its ability to inhibit [3H]prazosin binding at alpha-1 adrenergic receptor in rat cerebral cortex membranes.; format: cell membranes
T2 sequence (P15823 whole entry): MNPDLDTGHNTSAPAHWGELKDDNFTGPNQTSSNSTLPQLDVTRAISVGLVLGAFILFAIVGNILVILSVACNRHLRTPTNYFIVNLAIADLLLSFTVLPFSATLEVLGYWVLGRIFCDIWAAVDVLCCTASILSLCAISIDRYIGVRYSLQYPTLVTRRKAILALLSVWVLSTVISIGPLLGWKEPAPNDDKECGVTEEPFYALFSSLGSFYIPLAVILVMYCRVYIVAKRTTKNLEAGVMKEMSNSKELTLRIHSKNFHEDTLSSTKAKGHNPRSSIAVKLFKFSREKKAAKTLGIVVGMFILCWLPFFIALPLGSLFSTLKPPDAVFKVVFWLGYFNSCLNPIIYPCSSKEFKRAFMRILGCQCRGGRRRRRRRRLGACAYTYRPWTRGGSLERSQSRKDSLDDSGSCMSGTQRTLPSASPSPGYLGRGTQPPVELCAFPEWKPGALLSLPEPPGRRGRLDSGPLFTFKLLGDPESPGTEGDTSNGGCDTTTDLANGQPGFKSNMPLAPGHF
T2 sequence (P23944 whole entry): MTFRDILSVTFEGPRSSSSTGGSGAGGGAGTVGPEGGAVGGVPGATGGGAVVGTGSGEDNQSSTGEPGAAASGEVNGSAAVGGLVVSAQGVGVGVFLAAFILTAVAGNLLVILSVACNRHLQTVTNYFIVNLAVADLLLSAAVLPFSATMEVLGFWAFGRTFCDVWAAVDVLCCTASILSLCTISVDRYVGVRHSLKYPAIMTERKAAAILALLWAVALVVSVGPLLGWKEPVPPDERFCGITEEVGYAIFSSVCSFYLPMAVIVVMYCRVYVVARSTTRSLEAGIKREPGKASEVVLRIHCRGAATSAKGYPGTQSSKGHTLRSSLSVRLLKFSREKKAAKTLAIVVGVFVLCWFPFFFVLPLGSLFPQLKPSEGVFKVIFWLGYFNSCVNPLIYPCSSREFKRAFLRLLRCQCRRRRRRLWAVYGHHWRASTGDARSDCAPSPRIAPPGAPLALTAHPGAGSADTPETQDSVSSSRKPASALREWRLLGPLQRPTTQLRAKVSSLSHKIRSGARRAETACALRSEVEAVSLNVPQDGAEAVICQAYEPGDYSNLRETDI
T2 sequence (P43140 whole entry): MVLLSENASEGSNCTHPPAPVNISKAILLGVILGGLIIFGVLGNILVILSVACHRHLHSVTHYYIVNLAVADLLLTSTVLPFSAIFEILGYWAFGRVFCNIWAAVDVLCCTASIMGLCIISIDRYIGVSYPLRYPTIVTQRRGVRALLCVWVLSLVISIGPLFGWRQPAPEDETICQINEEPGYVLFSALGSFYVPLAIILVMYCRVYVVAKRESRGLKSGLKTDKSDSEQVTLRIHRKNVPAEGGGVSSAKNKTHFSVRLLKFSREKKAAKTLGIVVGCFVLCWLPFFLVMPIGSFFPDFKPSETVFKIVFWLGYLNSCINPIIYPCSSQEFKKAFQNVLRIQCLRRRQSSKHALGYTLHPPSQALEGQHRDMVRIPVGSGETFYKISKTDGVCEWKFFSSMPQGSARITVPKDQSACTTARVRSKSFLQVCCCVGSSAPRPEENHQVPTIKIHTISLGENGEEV
Summary of the method: (§2)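 Rat cerebral cortex homogenized in ice-cold 50 mM Tris-HCl/10 mM MgCl2 (pH 7.7), centrifuged at 30000g, washed twice. About 250 μg membrane protein incubated at 25 °C for 30 min with 0.2 nM [3H]prazosin plus several competitor concentrations. Compounds first screened at 10^-6 M; dose-response curves done where displacement reached ≥55%.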

[3] = molecular target: T1, 5-hydroxytryptamine receptor 1A; assay: In vitro binding affinity against 5-hydroxytryptamine 1A receptor of rat cerebral cortex using [3H]8-OH-DPAT as radioligand.; format: tissue-based; summary of the method: as §1
[4] = molecular target: T2, Adrenergic receptor alpha-1; assay: In vitro binding affinity against alpha-1 adrenergic receptor of rat cerebral cortex using [3H]prazosin as radioligand.; format: tissue-based; summary of the method: as §2

Compound | Ki [1] [µM] | Ki [2] [µM] | Ki [4] [µM] | also measured
CC(C)C(=O)Nc1cccc(N2CCN(CCCCN3C(=O)C4CCCN4C3=O)CC2)c1.Cl (stereo not drawn) | 0.102 | > 10 |  | 
O=C1C2CCCCN2C(=O)N1CCN1CCN(c2ccc(F)cc2)CC1 (stereo not drawn) | 19.3 |  |  | 
O=C1C2CCCCN2C(=O)N1CCN1CCN(c2ccccc2)CC1 (stereo not drawn) | 1.35 |  |  | 
COc1ccccc1N1CCN(CN2C(=O)C3CCCCN3C2=O)CC1 (stereo not drawn) |  |  |  | Ki [3]: 0.0311 µM
O=C1C2CCCN2C(=O)N1CN1CCN(c2ccc([N+](=O)[O-])cc2)CC1 (stereo not drawn) |  |  | 260 | Ki [3]: 6.1 µM
Nc1ccc(N2CCN(CCCCN3C(=O)C4CCCN4C3=O)CC2)cc1 (stereo not drawn) | > 10 |  |  | 
O=C1C2CCCCN2C(=O)N1CCCN1CCN(c2ccc([N+](=O)[O-])cc2)CC1 (stereo not drawn) | 30.6 | 6.652 |  | 
O=C1C2CCCCN2C(=O)N1CN1CCN(c2ccccc2)CC1 (stereo not drawn) |  |  | 2.075 | 
O=C1C2CCCN2C(=O)N1CN1CCN(c2ccc(F)cc2)CC1 (stereo not drawn) |  |  | 1.193 | 
O=C1C2CCCN2C(=O)N1CCCN1CCN(c2ccc([N+](=O)[O-])cc2)CC1 (stereo not drawn) |  | 7.533 |  | 
O=C1C2CCCN2C(=O)N1CCCN1CCN(c2ccc(F)cc2)CC1 (stereo not drawn) | 1.18 |  |  | 

Further lines, with some results ahead:

Ki [1] [µM] | Ki [2] [µM] | Ki [4] [µM] | Compound | also measured
 |  | 3.296 | O=C1C2CCCCN2C(=O)N1CN1CCN(c2cccc(C(F)(F)F)c2)CC1 (stereo not drawn) | 
7.55 |  |  | O=C1C2CCCN2C(=O)N1CCN1CCN(c2ccccc2)CC1 (stereo not drawn) | 
93.6 | 199 |  | O=C1C2CCCCN2C(=O)N1CCN1CCN(c2ccc([N+](=O)[O-])cc2)CC1 (stereo not drawn) | 
 | 4.325 |  | O=C1C2CCCCN2C(=O)N1CCN1CCN(c2cccc(C(F)(F)F)c2)CC1 (stereo not drawn) | 
 |  | 3.296 | O=C1C2CCCN2C(=O)N1CN1CCN(c2cccc(C(F)(F)F)c2)CC1 (stereo not drawn) | 
23.9 |  |  | O=C1C2CCCN2C(=O)N1CCN1CCN(c2ccc(F)cc2)CC1 (stereo not drawn) | 
 |  | 2.588 | O=C1C2CCCN2C(=O)N1CN1CCN(c2ccccc2)CC1 (stereo not drawn) | 
501 | 260 |  | O=C1C2CCCN2C(=O)N1CCN1CCN(c2ccc([N+](=O)[O-])cc2)CC1 (stereo not drawn) | 
 |  | 260 | O=C1C2CCCCN2C(=O)N1CN1CCN(c2ccc([N+](=O)[O-])cc2)CC1 (stereo not drawn) | Ki [3]: 5.97 µM
23.9 |  |  | O=C1C2CCCN2C(=O)N1CCCCN1CCN(c2ccc([N+](=O)[O-])cc2)CC1 (stereo not drawn) | 
 | 3.935 |  | O=C1C2CCCN2C(=O)N1CCN1CCN(c2cccc(C(F)(F)F)c2)CC1 (stereo not drawn) | 
